RBBP9 inhibitor – blocks human serine hydrolase RBBP9 | O75884 | recombinant RBBP9, FP-Rh probe fluorescence polarization | inhibition, % at 7.94 µM | hit rate 0.2% among 220,000 | AID 1515;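 active = inhibition above the campaign mean of all tested compounds plus 3 SD, cut at about 14% in these data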;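 note: plate controls were DMSO wells with RBBP9 for no effect and wells lacking RBBP9 protein for full effect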
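system = RBBP9 protein | input = RBBP9 at 2.5 µM in dispensed solution, before mixing | measured by = fluorescence polarization (mP), excitation 525 nm, emission 598 nm | incubation = enzyme-compound preincubation 30 min, then probe labeling 45 min, 25 °C | buffer or medium = Tris-NaCl-Pluronic buffer, pH 8.0 | compound = single dose 7.94 µM | also added = FP-Rh probe, 375 nM dispensing solution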
PP1 inh – counter-screen for PP5 inhibitors: inhibitors of human PP1-alpha. P62136. purified PP1alpha, OMFP fluorescence. inhibition, % at 6.7 µM. hit rate 0.9% among 320,000. AID 2235;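 active = inhibition above the mean inhibition of all tested compounds plus 3 SD, computed separately for each screening campaign, cut at about 15% in these data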
PP5 primary – inhibitors of human protein phosphatase 5 (PP5); P53041; purified PP5c, OMFP substrate fluorescence; inhibition, % at 6.7 µM; hit rate 0.18% among 320,000; AID 1987;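 active = inhibition above the campaign's mean inhibition across all tested compounds plus 3 SD, cut at about 9.5% in these data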;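 note: 0% = DMSO only and 100% = 100 µM cantharidin control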
p97 inhibitor – blocks human p97 ATPase activity | P55072 | recombinant p97 ATPase, Kinase-Glo ATP luminescence, 3 h | inhibition, % at 8 µM | hit rate 0.42% among 220,000 | AID 1481; in the data active = inhibition above about 15%;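 note: 0% = DMSO vehicle and 100% = wells lacking enzyme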
Hsp70 act – Hsp70 transcriptional activation, primary screen; AID 1203; activation, % at 10 µM; HeLa Hsp70 promoter luciferase reporter, luminescence; scaled: vehicle 0, proteasome-inhibitor control 100%; hit rate 0.04% among 200,000;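 active = activation above the mean across all tested compounds plus 3 SD, cutoff set per campaign, cut at about 5.5% in these data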;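 note: 100% = MG132 at 30 µM as the positive control and 0% = DMSO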
PKD1 inh – inhibitors of human PKD1 kinase | inhibition, % (test concentration not listed) | PKD1 kinase fluorescence polarization assay | hit rate 0.056% among 200,000 | Q15139; in the data active = inhibition above about 50%
Target sequence (Q15139 whole entry, looked up): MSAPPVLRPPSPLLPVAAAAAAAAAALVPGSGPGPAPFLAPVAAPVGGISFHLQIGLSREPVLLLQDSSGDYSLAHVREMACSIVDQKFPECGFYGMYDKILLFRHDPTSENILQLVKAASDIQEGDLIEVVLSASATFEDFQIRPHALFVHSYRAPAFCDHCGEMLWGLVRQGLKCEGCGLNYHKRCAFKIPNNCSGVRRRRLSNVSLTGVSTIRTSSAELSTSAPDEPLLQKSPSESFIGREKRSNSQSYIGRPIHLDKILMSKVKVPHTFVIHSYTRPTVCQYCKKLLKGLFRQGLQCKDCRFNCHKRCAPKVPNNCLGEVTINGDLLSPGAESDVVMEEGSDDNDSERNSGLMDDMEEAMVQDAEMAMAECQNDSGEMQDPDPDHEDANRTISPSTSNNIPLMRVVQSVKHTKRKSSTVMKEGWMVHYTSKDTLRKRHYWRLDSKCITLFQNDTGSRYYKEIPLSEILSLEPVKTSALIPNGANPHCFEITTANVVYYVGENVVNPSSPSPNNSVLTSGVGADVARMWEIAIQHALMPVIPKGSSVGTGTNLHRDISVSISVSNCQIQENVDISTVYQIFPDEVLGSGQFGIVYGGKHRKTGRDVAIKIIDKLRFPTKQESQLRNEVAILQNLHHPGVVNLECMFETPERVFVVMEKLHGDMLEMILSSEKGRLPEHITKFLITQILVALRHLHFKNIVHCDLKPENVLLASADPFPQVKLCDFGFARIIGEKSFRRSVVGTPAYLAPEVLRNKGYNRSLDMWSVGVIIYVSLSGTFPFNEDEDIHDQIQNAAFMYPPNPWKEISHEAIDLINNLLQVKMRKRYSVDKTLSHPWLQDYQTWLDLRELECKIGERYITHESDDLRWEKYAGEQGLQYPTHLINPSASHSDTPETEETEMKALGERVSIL
PP1 confirm – confirmation of human PP1 phosphatase inhibitors; shares compounds with PP1 inh; purified PP1alpha, OMFP substrate fluorescence; inhibition, % at 6.7 µM; hit rate 52% among 1,900;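 active = mean PP1 inhibition above a set limit taken from the earlier primary screen, cut at about 15% in these data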
PP5 counter – counter-screen for PP1 inhibitors: human PP5 phosphatase inhibition; shares compounds with PP1 inh; purified PP5c, OMFP fluorescence; inhibition, % at 6.7 µM; hit rate 4% among 1,900; AID 2360;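 active = mean PP5 inhibition over triplicate wells above about 9.5% taken from the earlier PP1 screen, limit read from the data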
* marks the source's active call; other numbers are inactive results. Hits are enriched below; roughly 1.5% of the tested compounds scored in any of these assays.

How did Cc1sc2nc(CSc3ccc([N+](=O)[O-])c(C(F)(F)F)c3)[nH]c(=O)c2c1C do in these assays?
RBBP9 inhibitor: -5.2; PP1 inh: 27.4*; PP5 primary: 1.1; p97 inhibitor: -0.2; Hsp70 act: -0.3; PKD1 inh: -5.0; PP1 confirm: 8.7; PP5 counter: -2.4

Results for CN1CCC(N(C)C(=O)c2ccc(Cl)c(S(=O)(=O)N3CCCCC3)c2)CC1 ?
PP1 inh: -3.2; PP5 primary: -2.2

How did Clc1ccc(C2=Nn3c(nnc3-c3n[nH]c4c3CCC4)SC2)cc1Cl do in these assays?
RBBP9 inhibitor: -1.9; PP1 inh: 22.6*; PP5 primary: 2.1; p97 inhibitor: 7.3; Hsp70 act: -0.2; PKD1 inh: 4.1; PP1 confirm: 27.6*; PP5 counter: 3.0

What do the screens show for `COc1ccc(O)c(/C=N/n2c(-c3ccco3)csc2=Nc2cccnc2)c1`?
RBBP9 inhibitor: -5.3; PP1 inh: -2.9; PP5 primary: -0.1; p97 inhibitor: 0.6; Hsp70 act: 0.0; PKD1 inh: -24.0

Results for c1ccc(-c2csc(Nc3cccnc3)n2)nc1 ?
RBBP9 inhibitor: 12.2; PP1 inh: -2.0; PP5 primary: 4.0; p97 inhibitor: 2.3; Hsp70 act: 0.1; PKD1 inh: -2.7

What do the screens show for `CCc1cccc2c1Sc1ccccc1CC2N1CCNCC1` (stereo unspecified)?
PP1 inh: 11.1; PP5 primary: 0.6

What do the screens show for `COc1ccccc1Nc1nc(N)nc(CCl)n1`?
RBBP9 inhibitor: -0.6; PP1 inh: -2.4; PP5 primary: -0.1; p97 inhibitor: 14.4

How did CCN1/C(=C/C(C)=C/c2sc3ccccc3[n+]2CC)Sc2ccccc21 do in these assays?
RBBP9 inhibitor: -160.6; PP1 inh: 22.8*; PP5 primary: 10.3*; p97 inhibitor: -9.8; Hsp70 act: 0.3; PKD1 inh: 0.7; PP1 confirm: 2.8; PP5 counter: 9.6

What do the screens show for `Cc1cccc2c1-c1sc(C(=O)Nc3nccs3)cc1CO2`?
RBBP9 inhibitor: -7.3; PP1 inh: 21.4*; PP5 primary: 0.9; p97 inhibitor: -2.8; Hsp70 act: -0.1; PKD1 inh: -3.0; PP1 confirm: 3.4; PP5 counter: -2.9

How did C#CCOCCOCCOCCNc1nc(N2CCN(C(=O)CCCCCCCCCCNC(=O)[C@H]([C@@H](C)CC)n3cc(CCCCCN)nn3)CC2)nc(N2CCN(C(=O)CCCCCCCCCCNC(=O)[C@H]([C@@H](C)CC)n3cc(CCCCN=C(N)N)nn3)CC2)n1 do in these assays?
PP1 inh: 69.5*; PP5 primary: 9.0; PP1 confirm: 45.2*; PP5 counter: 1.3

Results for Cc1cccc(CSc2ccc3nnc(-c4ccccn4)n3n2)c1 ?
RBBP9 inhibitor: -0.1; PP1 inh: 18.8*; PP5 primary: 0.4; p97 inhibitor: -1.1; Hsp70 act: 0.0; PKD1 inh: 3.3; PP1 confirm: 7.9; PP5 counter: -6.5

How did COc1ccc(N2CCN(S(=O)(=O)CCNC(=O)COc3ccccc3OC)CC2)cc1 do in these assays?
PP1 inh: 3.4; PP5 primary: 1.1

Results for Cc1cc(N)ccc1N1CCCC1 ?
RBBP9 inhibitor: 12.8; PP1 inh: 20.8*; PP5 primary: 4.3; p97 inhibitor: 16.8*; Hsp70 act: -0.4; PKD1 inh: -14.5; PP1 confirm: -10.7; PP5 counter: -2.5

What do the screens show for `CNC(=O)c1cc(Oc2ccc(NC(=O)Nc3ccc(Cl)c(C(F)(F)F)c3)cc2)ccn1`?
PP1 inh: 4.6; PP5 primary: 7.9

Results for O=[N+]([O-])c1ccc(N2CCN(S(=O)(=O)c3ccc(Cl)cc3)CC2)cc1NCc1cccnc1 ?
RBBP9 inhibitor: -3.8; PP1 inh: 19.4*; PP5 primary: -0.6; p97 inhibitor: 3.9; Hsp70 act: -0.5; PKD1 inh: -5.7; PP1 confirm: 16.0*; PP5 counter: -1.4

How did Clc1ccc(C2=Nn3c(nnc3-c3cc(-c4ccccc4)n[nH]3)SC2)cc1 do in these assays?
RBBP9 inhibitor: -3.6; PP1 inh: 23.2*; PP5 primary: 1.7; p97 inhibitor: 5.2; Hsp70 act: -0.2; PKD1 inh: -3.7; PP1 confirm: 16.2*; PP5 counter: -1.3

What do the screens show for `COc1cccc(-c2cc(N3C(=O)Nc4ccccc4N3O)n[nH]2)c1`?
RBBP9 inhibitor: -1.4; PP1 inh: 0.1; PP5 primary: -1.1; p97 inhibitor: -0.6; Hsp70 act: -0.3; PKD1 inh: -1.6

Results for O=C(Nc1nc(-c2ccccn2)cs1)c1ccc(Br)s1 ?
RBBP9 inhibitor: 3.1; PP1 inh: 30.9*; PP5 primary: 3.5; p97 inhibitor: 1.7; Hsp70 act: -0.1; PKD1 inh: -4.1; PP1 confirm: 16.7*; PP5 counter: -1.6

How did O=C(COc1ccc(/C=N/NC(=O)c2ccc(O)cc2)cc1)Nc1cccc([N+](=O)[O-])c1 do in these assays?
RBBP9 inhibitor: -7.3; PP1 inh: 26.7*; PP5 primary: 0.1; p97 inhibitor: -0.5; Hsp70 act: 0.1; PKD1 inh: -1.7; PP1 confirm: 25.8*; PP5 counter: -2.4

What do the screens show for `Cc1[nH][nH]c(=O)c1C(c1ccc(-c2ccc(F)cc2)o1)c1c(C)[nH][nH]c1=O`?
RBBP9 inhibitor: -2.3; PP1 inh: 9.7; PP5 primary: 2.8; p97 inhibitor: 9.3; Hsp70 act: -0.1; PKD1 inh: -2.9

Results for Cc1cc2cc(CNS(=O)(=O)c3ccc4ccccc4c3)ccc2n1C ?
RBBP9 inhibitor: -0.2; PP1 inh: 4.2; PP5 primary: 3.6; p97 inhibitor: -0.1; Hsp70 act: 0.1; PKD1 inh: 7.0

Results for COc1ccc(CNCC(O)COc2ccc(C(C)(C)c3ccccc3)cc2)cc1 (stereo unspecified) ?
PP1 inh: 23.8*; PP5 primary: 3.4; PP1 confirm: 11.9; PP5 counter: 3.1

How did Cc1cc(OCC(=O)N2CCOCC2)ccc1NC(=O)c1ccccc1C do in these assays?
PP1 inh: -1.9; PP5 primary: 1.3

How did O=C(CCS(=O)(=O)c1ccccc1)Nc1nc(-c2ccccn2)cs1 do in these assays?
RBBP9 inhibitor: -11.4; PP1 inh: 26.9*; PP5 primary: 4.3; p97 inhibitor: 2.7; Hsp70 act: -0.4; PKD1 inh: 3.4; PP1 confirm: 36.7*; PP5 counter: 1.1

How did COC(=O)C1CSC2c3ccccc3C(=O)N12 (stereo unspecified) do in these assays?
PP1 inh: -4.2; PP5 primary: -0.4

Results for Cc1ccccc1NC(=O)C1C2CCC(O2)C1C(=O)O (stereo unspecified) ?
RBBP9 inhibitor: -10.1; PP1 inh: 50.8*; PP5 primary: 62.8*; p97 inhibitor: -4.0; Hsp70 act: 0.2; PKD1 inh: 0.5; PP1 confirm: 31.7*; PP5 counter: 40.6*
